Experimental findings from PubChem BioAssay are described below.

Assay [1] is described as follows: inhibitors of TNFa-induced NFkB p65 translocation, primary screen, imaging, HUVEC, MLSMR starter and 10KST1 sets (AID 438;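 active = inhibition above 20% together with a positive visual image hit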;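 also: compound added about 3h40 before a 20 min TNFalpha stimulation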;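 as to inhibition: signal is the nuclear over cytoplasmic p65 intensity ratio per well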). As to conditions: HUVEC TNFa-induced p65 nuclear translocation; cell count: measured here: nuclei count (cytotoxicity indicator), at 2.08 µM; inhibition: at 2 µM, stronger effect = higher value, 0% TNFa-plus-vehicle, 100% no-TNFa wells.
Assay [2] can be described thus: endothelial E-selectin expression blockers – imaging, HUVEC, immunofluorescence, MLSMR starter and 10KST1 sets, primary screen (AID 487;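 active = visually confirmed hit in the image check and inhibition above 20%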;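 as to inhibition: signal is fraction of cell area covered by stained E-selectin grains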;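 as to nuclei count: 100% = median nuclei count of all wells on the same plate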). The following applies: HUVEC TNFalpha-induced E-selectin immunofluorescence imaging, at 2 µM; inhibition: stronger effect = higher value; nuclei count: measured here: cell number, toxicity.
A short description of assay [3]: Primary imaging screen for DUSP6 inhibitors that restore phospho-Erk in transfected HeLa cells, chemical complementation (AID 609;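 active = compounds giving at least 50% inhibition in the cell-based MKP-3 phosphatase rescue imaging test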;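 as to inhibition: phospho-Erk level distribution per well compared with pooled transfected vehicle control wells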). As to conditions: HeLa MKP-3 transfected, phospho-Erk imaging KS statistic, at 10 µM, cells stimulated with TPA for 15 min.
In assay [4] the target is Dual specificity protein phosphatase 6 (Homo sapiens) (UniProt Q16828). The description is as above. As to conditions: HeLa MKP-3 transfected, phospho-Erk imaging KS statistic; at 10 µM; stronger effect = higher value; cells stimulated with TPA for 15 min.
Dual specificity protein phosphatase 6 (Homo sapiens), sequence (Q16828 whole entry, looked up): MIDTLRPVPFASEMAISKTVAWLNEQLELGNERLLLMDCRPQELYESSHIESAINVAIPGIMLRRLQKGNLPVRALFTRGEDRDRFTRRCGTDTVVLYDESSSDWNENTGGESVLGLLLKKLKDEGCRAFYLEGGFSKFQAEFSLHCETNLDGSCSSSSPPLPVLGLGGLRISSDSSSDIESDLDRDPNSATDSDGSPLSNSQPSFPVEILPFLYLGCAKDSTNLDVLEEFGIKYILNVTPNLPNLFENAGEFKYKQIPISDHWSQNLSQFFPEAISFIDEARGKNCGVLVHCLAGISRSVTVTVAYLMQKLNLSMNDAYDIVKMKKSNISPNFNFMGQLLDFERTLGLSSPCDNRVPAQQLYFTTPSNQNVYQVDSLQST
Assay [5] concerns the target Voltage-gated potassium channel subunit beta-2 (Rattus norvegicus) (UniProt P62483). The assay can be described thus: inhibitors of rat Kvbeta2 reductase activity – biochemical, NADPH fluorescence, primary screen (AID 622;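 active = fluorescence slope higher than the sample average by over 3 SD, cut at about -0.22 in these data, passing the limit was not always enough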;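 also: slope of raw intensity against log time taken from 70 to 1610 s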). As to conditions: recombinant KvBeta, 4-cyanobenzaldehyde reduction, at 10 µM, stronger effect = higher value.
The target is the same in assay [6]. The assay can be described thus: enhancers of rat Kvbeta2 NADPH turnover – biochemical, NADPH fluorescence, primary screen (AID 623).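 Also: fluorescence intensity change per second fitted from 20 to 320 s.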 The following applies: Recombinant KvBeta, NADPH fluorescence decrease slope, 10 min; at 10 µM; stronger effect = lower value.
For assay [7], the target named is Muscarinic acetylcholine receptor M4 (Homo sapiens) (UniProt P08173). The experiment in a line: M4-linked GIRK flux change, two-sided – cell-based, HEK293 M4/GIRK, thallium flux, BTC-AM, M4 allosteric agonist project, primary screen (AID 625;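 active = fluorescence slope after compound addition differing from the mean of all tested samples at 99.7% confidence, mostly higher but some lower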;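 also: thallium influx through GIRK channels coupled to M4 in HEK293 cells with BTC-AM dye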). As to conditions: at 10 µM, actives lie on both sides. An outline of the steps: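 Material: M4/GIRK1/GIRK2 stable HEK293 cell line. Medium: pH 7.3 thallium assay buffer. Dosing: single compound concentration, 10 µM final. Schedule: 1 h dye loading, 2 min kinetic read. Measured by: kinetic fluorescence with BTC-AM dye. Read-out: post-addition slope, 15–24 s, of baseline-normalized fluorescence. Benchmarks: carbachol and DMSO controls.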
Muscarinic acetylcholine receptor M4 (Homo sapiens), sequence (P08173 whole entry, looked up): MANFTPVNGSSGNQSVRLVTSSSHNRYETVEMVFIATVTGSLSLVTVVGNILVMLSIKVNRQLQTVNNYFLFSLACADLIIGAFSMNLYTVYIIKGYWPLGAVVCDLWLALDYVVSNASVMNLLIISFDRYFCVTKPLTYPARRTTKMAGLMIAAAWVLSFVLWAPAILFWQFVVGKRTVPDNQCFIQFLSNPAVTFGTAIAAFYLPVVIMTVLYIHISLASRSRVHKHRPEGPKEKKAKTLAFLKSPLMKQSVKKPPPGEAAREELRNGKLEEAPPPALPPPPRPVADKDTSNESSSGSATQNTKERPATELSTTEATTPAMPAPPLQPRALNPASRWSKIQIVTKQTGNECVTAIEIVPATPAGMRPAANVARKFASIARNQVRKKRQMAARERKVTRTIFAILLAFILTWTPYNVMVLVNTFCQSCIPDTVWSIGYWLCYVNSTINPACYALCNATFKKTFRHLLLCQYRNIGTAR

Assay [8] is described as follows: inhibitors of larval lipid processing in zebrafish, primary screen, whole organism, PED6 fluorescence, gall bladder and intestine (AID 686;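 active = a full or partial loss of lipid-probe fluorescence in the fish gall bladder, intestine or both, judged by eye; inactive = no fluorescence loss, or compound toxic to the fish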;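 also: larvae 5 to 7 days old with five fish per well; signal comes from phospholipase A2 cleavage of quenched PED6 carried via bile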). As to conditions: Zebrafish larvae PED6 lipid processing, fluorescence scoring; screened at 20 µM (by protocol). In a few lines: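 System: live zebrafish larvae aged 5-7 days, whole organism; measure: graded gall bladder and intestinal fluorescence inhibition per well; incubation: overnight exposure; reagent: ingested quenched lipid PED6 at 100 nM; signal: By-eye fluorescence microscopy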

Assay [9] is described as follows: loss of swimming-algae plug formation – whole organism, Chlamydomonas reinhardtii, WT vs cilia-less mutant, absorbance, 96-well, primary screen (AID 463189;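 active = inhibition at or above 50% relative to wild type and mutant plate controls; inactive = inhibition below 50%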;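 also: 0% = wild type cc124 cells in DMSO and 100% = ciliumless bld1 mutant cells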). The following applies: Chlamydomonas reinhardtii gravitaxis, OD600 absorbance, 2 days; at 10 µM; stronger effect = higher value.
[10] abbreviates: measured here: cell density z-score.
Setting [11] is: measured here: nuclear c-Myc green intensity z-score.
Setting [12] is: measured here: nuclear pErk red intensity z-score, stronger effect = higher value.

Activity calls are given as the source filed them.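 The calls were made as follows, unless noted: active = NADPH fluorescence slope more negative than the mean of all samples by about 3 SD, 99.7% confidence; inactive = the rest.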

Voltage-gated potassium channel subunit beta-2 (Rattus norvegicus), sequence (P62483 whole entry, looked up): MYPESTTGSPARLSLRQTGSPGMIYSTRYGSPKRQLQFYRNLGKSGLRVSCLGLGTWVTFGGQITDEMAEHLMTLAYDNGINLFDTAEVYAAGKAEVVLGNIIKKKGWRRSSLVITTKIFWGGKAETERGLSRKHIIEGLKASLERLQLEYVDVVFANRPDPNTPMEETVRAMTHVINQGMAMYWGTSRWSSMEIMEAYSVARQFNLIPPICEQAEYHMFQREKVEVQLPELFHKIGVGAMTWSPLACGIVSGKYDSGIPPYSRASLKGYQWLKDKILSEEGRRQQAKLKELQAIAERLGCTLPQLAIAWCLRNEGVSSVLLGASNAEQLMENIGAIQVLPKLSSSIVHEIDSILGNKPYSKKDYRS

On to `Cn1c(CSc2ncn[nH]2)nc2ccccc21`, for which the cell count in [1] came out at 537. Further, the inhibition (in general, the drop in the measured response relative to a control, in per cent) was -6.4% (inactive) in [1], -75.5% (inactive) in assay [2], 20.2% (inactive) in assay [4] and -14.5% (inactive) in [9]. For the same compound, in [2], the nuclei count stood at 122%. Further, the figures for the z-score in assay [3] (setting [10]), in assay [3] (setting [11]) and in assay [3] (setting [12]) were -3.21, 1.73 and 1.28, respectively. Also, the fluorescence slope in assay [5] was -0.49 (inactive); in [7], 0.00416 (inactive). Further, the NADPH fluorescence slope in [6] is -0.000116 (inactive). Also, the call in [8] was inactive.

Take `C=CCn1c(=N)c(C(=O)OCC)cc2c(=O)n3cccc(C)c3nc21`: in [1], the cell count is 614. In addition, the inhibition in assay [1] is 5.3% (inactive); in assay [2] it was -125% (inactive); in assay [4] it was -9.66% (inactive); in assay [9], 159% (active). In assay [2], the nuclei count turned out to be 149%. Besides, the z-score was -2.08 in assay [3] (setting [10]), 1.41 in [3] (setting [11]) and 1.9 in assay [3] (setting [12]). In addition, the figures for the fluorescence slope in [5] and in [7] were -0.114 (inactive) and 0.00285 (inactive), respectively. The NADPH fluorescence slope in assay [6] is -2e-05 (inactive). For the same compound, in assay [8], the call was inactive.

As for `N#C/C(C(=O)N1CCCCC1)=C1\Nc2ccccc2S1`, the cell count in assay [1] is 649. The inhibition is 6.4% (inactive) in assay [1], -0.9% (inactive) in assay [2], 1.63% (inactive) in assay [4] and 15.7% (inactive) in assay [9]. The nuclei count in assay [2] amounted to 117%. Also, the z-score in [3] (setting [10]) is -0.0253; in assay [3] (setting [11]), -0.323; in assay [3] (setting [12]) it was -0.359. The values for the fluorescence slope in [5] and in assay [7] were -0.457 (inactive) and 0.00412 (inactive), respectively. In assay [6], the NADPH fluorescence slope was -6.2e-05 (inactive). The call in [8] was inactive.

In the case of `COc1cccc(-c2nc(N3CCCCC3C)c3ccccc3n2)c1O` (stereo unspecified), the cell count in assay [1] came to 676. The inhibition in [1] is 1% (inactive); in [2] it was 32.7% (inactive); in assay [4] it was -5.62% (inactive); in assay [9], 9.9% (inactive). Also, the nuclei count in assay [2] came out at 154%. For the same compound, the results for the z-score in assay [3] (setting [10]), in assay [3] (setting [11]) and in assay [3] (setting [12]) were -0.111, 1.23 and 0.615, respectively. Moreover, the fluorescence slope in assay [5] was -0.465 (inactive); in assay [7], 0.0038 (inactive). In assay [6], the NADPH fluorescence slope is -7.5e-05 (inactive). Besides, the outcome in assay [8] is “inactive; toxic”.

Take `COc1ccccc1-c1nnc2n1N=C(c1ccc(O)c(O)c1)CS2`: the cell count in assay [1] stood at 485. Also, the inhibition was 50.9% (active) in assay [1], -490% (inactive) in [2], -6.48% (inactive) in assay [4] and -2.32% (inactive) in assay [9]. The nuclei count in [2] was 70.4%. Further, the z-score in [3] (setting [10]) is 1.36; in assay [3] (setting [11]) it was -1.29; in assay [3] (setting [12]), -0.603. The fluorescence slope in [5] was -0.429 (inactive); in [7], 0.00474 (inactive). The NADPH fluorescence slope in assay [6] was -1.7e-05 (inactive). Further, the outcome in assay [8] was inactive.

`Cc1ccc2[nH]c3c(c2c1)CN(C(=O)CN1CC(C)OC(C)C1)CC3` (stereo unspecified): the cell count in [1] is 409. In addition, the inhibition in assay [1] was -6.9% (inactive); in assay [2] it was -299% (inactive); in assay [4], 3.42% (inactive); in [9], 26.6% (inactive). Besides, in assay [2], the nuclei count was determined as 169%. The z-score in assay [3] (setting [10]) was 1.01; in [3] (setting [11]) it was 0.157; in [3] (setting [12]) it was -0.0941. For the same compound, the figures for the fluorescence slope in assay [5] and in assay [7] were -0.466 (inactive) and 0.00334 (inactive), respectively. Besides, the NADPH fluorescence slope in assay [6] is -0.000107 (inactive). In assay [8], the result was inactive.

On to `Cc1ccc(-n2ncc3c(NCc4cccnc4)ncnc32)c(C)c1`, for which the cell count in assay [1] came to 623. Moreover, the inhibition in assay [1] is -10.1% (inactive); in assay [2] it was 33.3% (inactive); in assay [4], 1.42% (inactive); in [9], -12.1% (inactive). In assay [2], this compound had a nuclei count of 103%. Also, the z-score in assay [3] (setting [10]) was -0.852; in assay [3] (setting [11]) it was 0.459; in [3] (setting [12]) it was 0.734. The fluorescence slope is -0.325 (inactive) in assay [5] and 0.00518 (inactive) in assay [7]. For the same compound, the NADPH fluorescence slope in assay [6] is -4.3e-05 (inactive). The compound was called inactive in assay [8].
